Data as given in ChEMBL document CHEMBL3244229, “Nonsteroidal antiinflammatory agents. 1. 5-Alkoxy-3-biphenylylacetic acids and related compounds as new potential antiinflammatory agenst” (J Med Chem, 1977).

Columns and labels:
[1] = Acute toxicity in ip dosed ddY mouse measured after 168 hrs; format: organism-based; settings: in vivo
How it was run: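 Male ddY mice, four per group, given a single ip injection; deaths assessed 168 h after dosing. LD50 calculated by the method of Weil.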

[2] = tested on: Rattus norvegicus; experiment: Antiinflammatory activity in Wistar rat assessed as inhibition of carrageenan-induced paw edema administered 30 mins prior challenge measured after 3 hrs; format: functional
How it was run: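 Rats were dosed orally. Thirty minutes later, 1% carrageenan was injected subcutaneously into the plantar surface of the hind paw, and paw volume was remeasured 3 h afterward. Percent inhibition came from comparing the volume increase against a control group. ED50 (dose giving 50% inhibition) was derived from least-squares probit response vs log dose regression.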

[3] = tested on: Mus musculus; experiment: Analgesic activity in ip dosed ddY mouse assessed as prevention of pseudoavoidance reflex co-administered with 5 mg/kg, sc morphine hydrochloride by tail pinch method; format: functional
How it was run: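 Groups of eight male ddY mice (25–30 g) got the compound ip as a suspension in 0.5% CMC, together with a threshold dose of morphine hydrochloride (5 mg/kg sc). The read-out was prevention of pseudoavoidance reflexes (biting, squeaking, looking backward) after tail pinching with forceps. ED50 was calculated by the Litchfield–Wilcoxon method.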

SMILES | LD50 at 168 h [1] | ED50 [2] | ED50 [3]
COc1cc(CC(=O)O)cc(C(C)C)c1 | 1600 mg/kg | > 100 mg/kg | 
CCCCOc1cc(C)cc(CC(=O)O)c1 | 673 mg/kg | > 100 mg/kg | 
COc1cc(CC(=O)O)cc(C2CCCCC2)c1 | 564 mg/kg | > 100 mg/kg | 
COc1cc(CC(=O)O)cc(-c2ccc(F)cc2)c1 | 565 mg/kg | 50 mg/kg | 
COc1cc(CC(=O)O)cc(-c2ccc(Cl)cc2Cl)c1 | 336 mg/kg | 70 mg/kg | 
COc1cc(CC(=O)O)cc(-c2ccc(C)cc2)c1 | 566 mg/kg | > 100 mg/kg | 
Cc1cc(CC(=O)O)cc(OCC(C)C)c1 | 1000 mg/kg | > 100 mg/kg | 
COc1ccc(-c2cc(CC(=O)O)cc(OC)c2)cc1 | 636 mg/kg | > 100 mg/kg | 165 mg/kg
COc1cc(C)cc(CC(=O)O)c1 | 673 mg/kg | > 100 mg/kg | 
O=C(O)Cc1cc(O)cc(-c2ccc(Cl)cc2)c1 | 141 mg/kg | > 100 mg/kg | 
COc1cc(CC(=O)O)cc(-c2ccccc2)c1 | 566 mg/kg | 60 mg/kg | 
COC(=O)Cc1cc(O)cc(-c2ccc(Cl)cc2)c1 | > 1600 mg/kg | > 100 mg/kg | 
CCOc1cc(CC(=O)O)cc(-c2ccccc2)c1 | 400 mg/kg | > 100 mg/kg | 
CCCOc1cc(CC(=O)O)cc(-c2ccccc2)c1 | 475 mg/kg | > 100 mg/kg | 
CCCCOc1cc(CC(=O)O)cc(-c2ccccc2)c1 | > 1600 mg/kg | > 100 mg/kg | 
CC(C)COc1cc(CC(=O)O)cc(-c2ccccc2)c1 | 566 mg/kg | > 100 mg/kg | 
CCCCCOc1cc(CC(=O)O)cc(-c2ccccc2)c1 | 1130 mg/kg | > 100 mg/kg | 
CCOc1cc(CC(=O)O)cc(-c2ccc(Cl)cc2)c1 | 284 mg/kg | 51 mg/kg | 

SMILES | LD50 at 168 h [1] | ED50 [2] | ED50 [3]
CCCOc1cc(CC(=O)O)cc(-c2ccc(Cl)cc2)c1 | 400 mg/kg | 97 mg/kg | 
CCCCOc1cc(CC(=O)O)cc(-c2ccc(Cl)cc2)c1 | 237 mg/kg | > 100 mg/kg | 
CC(C)COc1cc(CC(=O)O)cc(-c2ccc(Cl)cc2)c1 | 139 mg/kg | > 100 mg/kg | 
CCCCCOc1cc(CC(=O)O)cc(-c2ccc(Cl)cc2)c1 | 475 mg/kg | > 100 mg/kg | 
CCOC(=O)Cc1cc(O)cc(-c2ccc(Cl)cc2)c1 | > 1600 mg/kg | > 100 mg/kg | 
COc1cc(CCO)cc(-c2ccc(Cl)cc2)c1 | 673 mg/kg | 47 mg/kg | 
COc1cc(CCC(=O)O)cc(-c2ccc(Cl)cc2)c1 | 284 mg/kg | > 100 mg/kg | 
COc1cc(CC(N)=O)cc(-c2ccc(Cl)cc2)c1 | > 1600 mg/kg | > 100 mg/kg | 
COc1cc(CC(=O)NO)cc(-c2ccc(Cl)cc2)c1 | > 1600 mg/kg | > 100 mg/kg | 
COC(=O)Cc1cc(OC)cc(-c2ccc(Cl)cc2)c1 | 1600 mg/kg | 35 mg/kg | 
CCOC(=O)Cc1cc(OC)cc(-c2ccc(Cl)cc2)c1 | 1130 mg/kg | 29 mg/kg | 
COC(=O)Cc1cc(OC(C)=O)cc(-c2ccc(Cl)cc2)c1 | > 1600 mg/kg | > 100 mg/kg | 
COC(=O)Cc1cc(OS(C)(=O)=O)cc(-c2ccc(Cl)cc2)c1 | 1130 mg/kg | > 100 mg/kg | 
COc1cc(C(=O)O)cc(-c2ccc(Cl)cc2)c1 | 1130 mg/kg | > 100 mg/kg | 
COc1cc(CC(=O)O)cc(-c2ccccc2Cl)c1 | 252 mg/kg | 39 mg/kg | 195 mg/kg
COc1cccc(CC(=O)O)c1 | 504 mg/kg | > 100 mg/kg | 
COc1cc(CC(=O)O)cc(-c2ccc(Cl)cc2)c1 | 570 mg/kg | 11 mg/kg | 38 mg/kg
CC(C)Cc1ccc(C(C)C(=O)O)cc1 (stereo unspecified) [IBUPROFEN] | 336 mg/kg | 25 mg/kg | 69 mg/kg
